APP 5'UTR act: activates APP 5'UTR luciferase reporter; SH-SY5Y APP 5'UTR luciferase reporter, luminescence; zero percent = DMSO vehicle wells; activation, % at 2 µM; 190,000 compounds, 1% hits;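 active = activation above a set limit, based on mean plus 3 SD of controls, cut at about 140% in these data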
NF-kB neuron act: compounds increasing NF-kB expression in human neuronal cells | NF-kB reporter expression; stronger effect = higher value | fold change at 12.5 µM | 190,000 compounds, 1.6% hits | AID 1239; in the data active = fold change above about 3.3
STAT3 blocker: inhibitors of IL-6 induced STAT3 signaling; U3A cells, IL-6 STAT3-luciferase reporter, luminescence; host cell line lacks STAT1; inhibition, % at 5.5 µM; 190,000 compounds, 0.89% hits;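 active = inhibition above the mean inhibition across all screened compounds plus 3 SD, cut at about 44% in these data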;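 also: 0% = DMSO only wells and 100% = 100 µM nifuroxazide control wells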
STAT1 inh: STAT1 signaling inhibition. NIH 3T3 STAT1-luciferase reporter, IFN-gamma, luminescence. inhibition, % at 5.5 µM. 200,000 compounds, 0.35% hits;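 active = inhibition above a set limit, the mean inhibition across all tested compounds plus 3 SD, cut at about 34% in these data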;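 also: 0% = IFN-gamma with DMSO and 100% = IFN-gamma with 300 µM nifuroxazide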
STAT1 activator: activators of IFN-gamma induced STAT1 signaling | 200,000 compounds, 2.6% hits | activation (% of control), % at 5.5 µM | AID 932 | NIH 3T3 STAT1-luciferase reporter, luminescence; 100% = IFN-gamma alone, no compound;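 active = activation above the screen-wide mean activation plus 3 SD, cut at about 130% in these data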;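 also: raw ratio to IFN-gamma control signal so 100% means no change and 0% no light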
STAT3 activator: increases IL-6 driven STAT3 reporter signal; activation (% of control), % at 5.6 µM; 190,000 compounds, 0.91% hits; AID 871; U3A cells, IL-6 STAT3-luciferase reporter, luminescence; 100% = signal with IL-6 EC80 alone;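 active = activation above the screen-wide mean of compound activation plus 3 SD, cut at about 130% in these data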;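 also: 0% = background luminescence of wells with medium and substrate only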
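System – human U3A cells carrying STAT3-luciferase construct · Probe or stimulus – Interleukin-6, 33 ng/mL · Schedule – compound 1 h, then IL-6 6 h at 37 °C · Signal – luminescence from STAT3-driven luciferase reporter · Evaluation – percent of IL-6-only median luminescence · Benchmarks – IL-6-only high control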
* marks the source's active call; other numbers are inactive results; · = not tested or not shown. Rows were chosen to be rich in hits. Some 5.1% of all compounds tested hit in one or more screens of this group.

SMILES	APP 5'UTR act	NF-kB neuron act	STAT3 blocker	STAT1 inh	STAT1 activator	STAT3 activator
O=C(Nc1ccccn1)c1ccc(NC(=O)c2ccco2)cc1	158.8*	2.69	7.9	-33.9	129.3*	97.0
Nc1nnc(SCC(=O)c2cccc([N+](=O)[O-])c2)s1	10.6	1.29	-3.4	5.2	94.1	105.8
COc1cc(/C=N/N=C(\N)c2nonc2N)ccc1O	24.4	1.13	19.2	-33.8	129.8*	88.5
CCOc1ccc(CN2CCN(Cc3nc4c(s3)CCCC4)CC2CCO)cc1 (configuration not stated)	-6.1	0.94	-1.4	5.5	93.9	102.2
Cc1nn2c(-c3cccc(NC(=O)c4ccco4)c3)nnc2c2ccccc12	-13.6	0.3	24.3	-3.7	102.1	81.3
O=C(Oc1ccc(-c2cnc3ccccc3n2)cc1)c1ccc(Br)o1	112.6	2.92	7.4	-38.2	134.9*	98.5
O=C(CSc1ncnc2sc(-c3ccccc3)cc12)NC1CCS(=O)(=O)C1 (configuration not stated)	0.0	1.06	10.0	8.8	91.7	93.6
Cc1ccc(/C=N/Nc2ccc(C(=O)O)cc2)o1	124.6	2.99	-22.2	-27.1	124.9	121.8
Clc1ccc(-n2ncc3c(NCc4cccs4)ncnc32)cc1	126.0	2.77	13.3	-36.7	133.5*	94.8
CCC(=O)n1nc(-c2ccc(Cl)cc2)nc1SC	20.7	1.97	15.9	-13.8	112.7	89.1
O=C(O)CC1S/C(=N/N=C/c2ccc([N+](=O)[O-])cc2)N(c2ccc(O)cc2)C1=O (configuration not stated)	4.1	0.91	9.9	1.4	96.8	98.7
Cc1cc(C(=O)COC(=O)c2ccc[nH]c2=O)c(C)n1C	1.0	0.59	-1.0	-11.4	110.2	103.1
Cc1cc(C)nc(NS(=O)(=O)c2ccc(NC(=O)c3cccs3)cc2)n1	-8.9	0.99	-6.9	2.8	92.8	106.8
O=C(NC1CCCCC1)C(c1ccc2ncccc2c1)N(Cc1ccccc1)C(=O)c1cccs1 (configuration not stated)	-7.2	0.76	-3.9	36.4*	82.9	112.6
CCN(CC)CCN(C(=O)Cn1nnc(-c2ccc(C)o2)n1)C(C(=O)NC(C)(C)C)c1cccs1 (configuration not stated)	-1.1	1.12	3.9	-2.8	103.1	98.6
CCOC(=O)c1nc(Nc2ccc(N3CCC(C)CC3)cc2)c2ccccc2n1	-2.9	0.41	·	3.3	95.8	·
O=C(O)C1CN(C(=O)c2cccc(Br)c2)C1	9.4	1.15	23.2	0.9	98.4	88.4
COCCn1c(C)cc(C2=NNC(=Nc3ccccc3F)SC2)c1C	-52.4	0.27	94.2*	72.9*	32.5	22.5
CCC(C)N(C)C1CCN(C(=S)Nc2cccc(SC)c2)CC1 (configuration not stated)	-0.1	1.07	4.1	-2.9	101.8	107.0
CC(C)C(=O)Nc1cccc(-c2nc3ccccc3c(=O)o2)c1	-1.2	0.95	20.5	14.0	93.0	84.0
CSc1nc(-c2ccco2)nn1S(C)(=O)=O	14.6	1.17	2.9	-0.6	100.5	101.2
CS(=O)(=O)Nc1ccc(C2=NN(S(C)(=O)=O)C(c3ccc4c(c3)OCO4)C2)cc1 (configuration not stated)	65.5	2.31	-15.6	-48.5	143.4*	115.5
Nc1ccc(-c2nc3cc(N)ccc3s2)cc1	185.5*	5.34*	21.9	1.4	98.6	85.6
O=C(/C=C/c1ccccc1)N1CCN(c2cccc(Cl)n2)CC1	8.3	1.02	2.5	7.5	93.3	99.2
CC(C)(C)NC(=O)C(=O)N/N=C/c1ccc(Br)cc1	12.8	1.45	0.4	-17.9	116.0	106.3
SMILES	APP 5'UTR act	NF-kB neuron act	STAT3 blocker	STAT1 inh	STAT1 activator	STAT3 activator
Cc1ccc(/C=C/C(=O)Nc2cc(C)on2)cc1	46.4	2.44	14.9	-36.3	133.2*	90.2
COc1ccc(NC(=O)CSc2nnc(CNC(=O)COc3ccc(Cl)cc3)o2)cc1	-19.6	1.27	2.9	0.2	99.3	99.5
COc1ccc(/C(N)=N/OC(=O)Cc2cccs2)cc1	64.7	2.7	-9.2	-44.1	139.3*	105.4
CCOc1ccc(C(=O)N/N=C/c2ccc(SC)cc2)cc1	7.6	1.15	-1.8	-9.1	108.1	99.4
CC1CCCCN1C(=O)C1CC(c2ccc(F)cc2)=NO1 (configuration not stated)	43.4	1.72	0.2	-39.5	136.2*	102.1
Cc1cccc(-n2ncc3c(NC(C)C)ncnc32)c1	158.2*	4.97*	12.8	-52.3	150.1*	89.7

Source: PubChem BioAssay
